Data on 3 compounds can be found in ChEMBL document CHEMBL5653631, “A Potent and Selective ULK1 Inhibitor Suppresses Autophagy and Sensitizes Cancer Cells to Nutrient Stress” (iScience, 2018).

The target in test [1] is Serine/threonine-protein kinase B-raf (Homo sapiens) (UniProt P15056). Put plainly: Inhibition of human recombinant BRAF at 15 nM in presence of ATP by radiometric assay relative to control. In outline: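 Part of a radiometric in vitro activity panel of 327 recombinant human kinases. Each kinase was tested in duplicate at one inhibitor concentration. Activity remaining was expressed as a percentage of the vehicle control, and percent inhibition was taken as 100 minus that value.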
Chain of Serine/threonine-protein kinase B-raf (Homo sapiens) (P15056 whole entry): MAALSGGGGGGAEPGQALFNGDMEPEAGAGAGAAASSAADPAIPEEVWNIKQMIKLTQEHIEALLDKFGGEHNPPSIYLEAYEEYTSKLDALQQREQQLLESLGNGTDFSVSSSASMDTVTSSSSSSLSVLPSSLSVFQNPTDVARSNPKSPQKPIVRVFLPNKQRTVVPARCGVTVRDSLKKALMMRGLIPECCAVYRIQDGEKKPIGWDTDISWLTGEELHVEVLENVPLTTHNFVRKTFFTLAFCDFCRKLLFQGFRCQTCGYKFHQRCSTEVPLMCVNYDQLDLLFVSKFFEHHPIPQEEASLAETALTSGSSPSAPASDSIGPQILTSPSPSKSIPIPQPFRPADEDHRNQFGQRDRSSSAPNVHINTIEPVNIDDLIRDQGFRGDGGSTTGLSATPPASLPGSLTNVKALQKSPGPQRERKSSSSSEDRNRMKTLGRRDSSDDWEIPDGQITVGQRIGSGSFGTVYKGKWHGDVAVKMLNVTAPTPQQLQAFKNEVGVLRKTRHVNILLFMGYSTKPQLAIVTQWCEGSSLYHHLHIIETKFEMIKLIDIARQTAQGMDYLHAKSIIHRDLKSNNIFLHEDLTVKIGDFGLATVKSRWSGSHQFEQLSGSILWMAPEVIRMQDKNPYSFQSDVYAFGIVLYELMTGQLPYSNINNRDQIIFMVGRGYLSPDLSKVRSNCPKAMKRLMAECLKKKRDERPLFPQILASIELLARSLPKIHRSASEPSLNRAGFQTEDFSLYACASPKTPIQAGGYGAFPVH

Test [2] addresses Tyrosine-protein kinase Yes (Homo sapiens) (UniProt P07947). Put plainly: Inhibition of human recombinant YES at 15 nM related to control ULK1.
The target of test [3] is Serine/threonine-protein kinase pim-2 (Homo sapiens) (UniProt Q9P1W9). Put plainly: Inhibition of human recombinant PIM2 at 15 nM related to control ULK1.
Chain of Serine/threonine-protein kinase pim-2 (Homo sapiens) (Q9P1W9 whole entry, looked up): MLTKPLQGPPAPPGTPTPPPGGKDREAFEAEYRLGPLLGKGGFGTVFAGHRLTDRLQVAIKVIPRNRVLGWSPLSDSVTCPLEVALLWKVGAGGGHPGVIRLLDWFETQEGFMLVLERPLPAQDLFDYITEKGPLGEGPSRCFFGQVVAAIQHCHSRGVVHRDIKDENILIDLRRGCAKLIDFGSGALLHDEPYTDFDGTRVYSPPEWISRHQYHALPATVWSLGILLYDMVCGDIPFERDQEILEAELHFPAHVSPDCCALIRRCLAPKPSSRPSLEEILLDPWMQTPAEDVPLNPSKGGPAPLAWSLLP
The target in test [4] is Mitogen-activated protein kinase 1 (Homo sapiens) (UniProt P28482). Put plainly: Inhibition of human recombinant Erk2 at 40 nM in presence of ATP by radiometric assay relative to control.
Chain of Mitogen-activated protein kinase 1 (Homo sapiens) (P28482 whole entry): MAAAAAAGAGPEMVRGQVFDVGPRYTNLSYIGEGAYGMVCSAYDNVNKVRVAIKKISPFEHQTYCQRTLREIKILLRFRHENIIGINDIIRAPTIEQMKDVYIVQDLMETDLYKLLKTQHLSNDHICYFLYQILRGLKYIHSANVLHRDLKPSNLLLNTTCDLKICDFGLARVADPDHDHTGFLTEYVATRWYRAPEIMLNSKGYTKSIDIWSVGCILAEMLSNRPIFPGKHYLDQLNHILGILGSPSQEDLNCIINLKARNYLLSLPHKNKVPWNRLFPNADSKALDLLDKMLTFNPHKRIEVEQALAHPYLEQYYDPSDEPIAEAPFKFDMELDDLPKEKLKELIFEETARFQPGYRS
Test [5] concerns the target T1, Eukaryotic translation initiation factor 2-alpha kinase 3 (Homo sapiens) (UniProt Q9NZJ5).
T1 sequence (whole entry): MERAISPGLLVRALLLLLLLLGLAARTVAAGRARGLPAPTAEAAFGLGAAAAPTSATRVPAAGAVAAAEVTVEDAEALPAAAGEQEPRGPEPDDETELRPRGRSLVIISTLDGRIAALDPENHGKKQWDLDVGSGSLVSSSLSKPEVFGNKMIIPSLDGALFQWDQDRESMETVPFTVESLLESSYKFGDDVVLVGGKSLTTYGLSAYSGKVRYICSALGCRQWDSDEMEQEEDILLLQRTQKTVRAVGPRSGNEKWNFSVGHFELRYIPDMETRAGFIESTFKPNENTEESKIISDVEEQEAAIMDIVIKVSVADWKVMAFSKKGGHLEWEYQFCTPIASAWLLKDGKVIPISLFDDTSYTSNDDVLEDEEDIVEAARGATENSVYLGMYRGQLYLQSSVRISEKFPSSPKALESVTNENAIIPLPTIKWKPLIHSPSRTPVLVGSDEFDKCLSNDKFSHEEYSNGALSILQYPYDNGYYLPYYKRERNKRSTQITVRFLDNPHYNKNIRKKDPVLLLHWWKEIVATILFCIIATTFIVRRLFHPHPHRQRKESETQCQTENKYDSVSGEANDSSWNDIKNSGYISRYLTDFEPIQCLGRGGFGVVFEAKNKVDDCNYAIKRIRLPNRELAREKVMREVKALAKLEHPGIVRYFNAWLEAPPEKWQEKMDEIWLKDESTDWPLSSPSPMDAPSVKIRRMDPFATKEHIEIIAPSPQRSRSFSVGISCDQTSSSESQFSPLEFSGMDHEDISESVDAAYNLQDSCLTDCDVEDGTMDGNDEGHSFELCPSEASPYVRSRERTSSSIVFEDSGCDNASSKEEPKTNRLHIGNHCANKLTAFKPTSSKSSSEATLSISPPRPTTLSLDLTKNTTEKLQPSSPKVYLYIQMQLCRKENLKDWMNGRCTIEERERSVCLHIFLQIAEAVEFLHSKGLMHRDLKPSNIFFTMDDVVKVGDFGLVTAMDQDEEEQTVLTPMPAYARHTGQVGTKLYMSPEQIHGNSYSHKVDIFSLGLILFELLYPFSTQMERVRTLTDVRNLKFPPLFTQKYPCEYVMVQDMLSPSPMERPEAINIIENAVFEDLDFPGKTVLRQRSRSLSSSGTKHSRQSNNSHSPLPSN
Put plainly: Inhibition of human recombinant PEK at 40 nM related to control ULK1.

Test [6] has as its target Ephrin type-A receptor 4 (Homo sapiens) (UniProt P54764). Put plainly: Inhibition of human recombinant EphA4 at 40 nM related to control ULK1.
Test [7] concerns the target Mitogen-activated protein kinase kinase kinase 20 (Homo sapiens) (UniProt Q9NYL2). As to the kind of experiment: Inhibition of human recombinant ZAK at 40 nM related to control ULK1.
The target of test [8] is T2, Serine/threonine-protein kinase Nek1 (Homo sapiens) (UniProt Q96PY6).
T2 sequence (whole entry): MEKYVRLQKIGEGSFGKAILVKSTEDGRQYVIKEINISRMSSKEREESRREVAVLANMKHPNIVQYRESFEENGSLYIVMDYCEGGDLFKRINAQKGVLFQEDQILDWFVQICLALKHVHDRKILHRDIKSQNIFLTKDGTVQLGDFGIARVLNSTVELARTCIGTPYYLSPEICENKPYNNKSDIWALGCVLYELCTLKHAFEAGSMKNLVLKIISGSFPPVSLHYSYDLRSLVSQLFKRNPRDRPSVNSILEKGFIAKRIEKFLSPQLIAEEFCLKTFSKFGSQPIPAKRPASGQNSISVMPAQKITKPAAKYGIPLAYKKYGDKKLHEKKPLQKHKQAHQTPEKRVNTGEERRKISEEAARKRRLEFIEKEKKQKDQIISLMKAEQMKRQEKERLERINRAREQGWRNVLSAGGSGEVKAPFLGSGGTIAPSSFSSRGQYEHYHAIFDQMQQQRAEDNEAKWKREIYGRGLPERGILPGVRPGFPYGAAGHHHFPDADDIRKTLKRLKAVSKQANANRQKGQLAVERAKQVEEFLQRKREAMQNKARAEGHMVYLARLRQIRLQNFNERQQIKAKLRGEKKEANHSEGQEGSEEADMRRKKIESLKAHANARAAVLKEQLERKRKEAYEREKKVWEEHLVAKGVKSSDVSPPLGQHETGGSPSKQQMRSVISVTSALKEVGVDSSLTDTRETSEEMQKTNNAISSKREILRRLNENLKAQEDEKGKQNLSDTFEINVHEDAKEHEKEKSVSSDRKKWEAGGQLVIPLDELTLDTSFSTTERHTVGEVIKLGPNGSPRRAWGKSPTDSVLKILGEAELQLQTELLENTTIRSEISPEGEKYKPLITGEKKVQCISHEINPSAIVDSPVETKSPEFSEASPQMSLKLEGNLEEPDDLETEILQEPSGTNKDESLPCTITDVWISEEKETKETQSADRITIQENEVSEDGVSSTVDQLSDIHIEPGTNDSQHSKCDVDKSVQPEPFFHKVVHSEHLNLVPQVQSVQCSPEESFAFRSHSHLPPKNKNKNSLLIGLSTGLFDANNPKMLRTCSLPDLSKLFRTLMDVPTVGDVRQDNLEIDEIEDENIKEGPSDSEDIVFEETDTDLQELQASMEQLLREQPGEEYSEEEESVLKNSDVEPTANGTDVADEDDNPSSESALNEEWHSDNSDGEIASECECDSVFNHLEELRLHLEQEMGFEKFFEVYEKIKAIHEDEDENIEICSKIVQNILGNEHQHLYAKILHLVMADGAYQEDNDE
Put plainly: Inhibition of human recombinant NEK1 at 40 nM related to control ULK1.

Test [9] addresses Proto-oncogene tyrosine-protein kinase receptor Ret (Homo sapiens) (UniProt P07949). As to the kind of experiment: Inhibition of human recombinant RET at 500 nM related to control ULK1.
In test [10] the target is Death-associated protein kinase 3 (Homo sapiens) (UniProt O43293). Put plainly: Inhibition of human recombinant DAPK3 at 500 nM in presence of ATP by radiometric assay relative to control.
Chain of Death-associated protein kinase 3 (Homo sapiens) (O43293 whole entry, looked up): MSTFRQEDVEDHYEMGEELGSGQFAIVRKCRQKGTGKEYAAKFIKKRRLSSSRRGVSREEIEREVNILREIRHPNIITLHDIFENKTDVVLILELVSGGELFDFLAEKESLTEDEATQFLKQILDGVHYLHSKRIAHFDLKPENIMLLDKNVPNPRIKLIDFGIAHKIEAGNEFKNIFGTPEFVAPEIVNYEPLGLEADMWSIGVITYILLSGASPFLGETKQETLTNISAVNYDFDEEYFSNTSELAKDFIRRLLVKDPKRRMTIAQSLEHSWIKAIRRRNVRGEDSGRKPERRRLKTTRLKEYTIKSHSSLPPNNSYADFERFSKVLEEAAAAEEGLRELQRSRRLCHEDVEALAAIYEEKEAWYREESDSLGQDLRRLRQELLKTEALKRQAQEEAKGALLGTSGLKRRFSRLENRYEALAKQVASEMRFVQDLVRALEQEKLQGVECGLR

Chain of Ephrin type-A receptor 4 (Homo sapiens) (P54764 whole entry): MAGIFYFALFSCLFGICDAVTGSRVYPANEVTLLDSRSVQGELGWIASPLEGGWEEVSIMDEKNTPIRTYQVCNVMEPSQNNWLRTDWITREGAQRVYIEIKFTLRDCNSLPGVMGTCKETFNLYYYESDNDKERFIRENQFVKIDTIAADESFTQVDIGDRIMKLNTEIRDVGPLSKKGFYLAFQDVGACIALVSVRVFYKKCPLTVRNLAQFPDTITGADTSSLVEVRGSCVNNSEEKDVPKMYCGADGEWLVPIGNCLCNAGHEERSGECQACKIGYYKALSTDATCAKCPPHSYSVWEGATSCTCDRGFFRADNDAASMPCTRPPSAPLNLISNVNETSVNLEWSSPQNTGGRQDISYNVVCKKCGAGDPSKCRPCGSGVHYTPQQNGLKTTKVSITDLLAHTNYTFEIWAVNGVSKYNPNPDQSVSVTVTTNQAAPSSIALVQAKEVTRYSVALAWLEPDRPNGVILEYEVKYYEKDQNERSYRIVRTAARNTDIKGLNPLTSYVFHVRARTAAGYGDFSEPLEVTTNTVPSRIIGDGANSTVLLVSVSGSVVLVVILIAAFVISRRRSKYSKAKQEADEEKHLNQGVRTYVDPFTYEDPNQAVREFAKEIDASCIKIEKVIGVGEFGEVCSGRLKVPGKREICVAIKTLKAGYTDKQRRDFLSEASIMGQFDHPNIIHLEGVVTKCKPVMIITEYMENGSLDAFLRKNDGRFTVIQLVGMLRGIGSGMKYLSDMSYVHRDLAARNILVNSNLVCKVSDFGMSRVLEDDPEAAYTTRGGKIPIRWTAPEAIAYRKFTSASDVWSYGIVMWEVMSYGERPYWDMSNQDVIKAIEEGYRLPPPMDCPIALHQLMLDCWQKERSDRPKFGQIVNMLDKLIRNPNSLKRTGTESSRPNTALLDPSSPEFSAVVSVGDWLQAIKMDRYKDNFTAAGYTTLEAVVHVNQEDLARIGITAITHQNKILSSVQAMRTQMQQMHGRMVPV
Chain of Mitogen-activated protein kinase kinase kinase 20 (Homo sapiens) (Q9NYL2 2-800 limits assumed): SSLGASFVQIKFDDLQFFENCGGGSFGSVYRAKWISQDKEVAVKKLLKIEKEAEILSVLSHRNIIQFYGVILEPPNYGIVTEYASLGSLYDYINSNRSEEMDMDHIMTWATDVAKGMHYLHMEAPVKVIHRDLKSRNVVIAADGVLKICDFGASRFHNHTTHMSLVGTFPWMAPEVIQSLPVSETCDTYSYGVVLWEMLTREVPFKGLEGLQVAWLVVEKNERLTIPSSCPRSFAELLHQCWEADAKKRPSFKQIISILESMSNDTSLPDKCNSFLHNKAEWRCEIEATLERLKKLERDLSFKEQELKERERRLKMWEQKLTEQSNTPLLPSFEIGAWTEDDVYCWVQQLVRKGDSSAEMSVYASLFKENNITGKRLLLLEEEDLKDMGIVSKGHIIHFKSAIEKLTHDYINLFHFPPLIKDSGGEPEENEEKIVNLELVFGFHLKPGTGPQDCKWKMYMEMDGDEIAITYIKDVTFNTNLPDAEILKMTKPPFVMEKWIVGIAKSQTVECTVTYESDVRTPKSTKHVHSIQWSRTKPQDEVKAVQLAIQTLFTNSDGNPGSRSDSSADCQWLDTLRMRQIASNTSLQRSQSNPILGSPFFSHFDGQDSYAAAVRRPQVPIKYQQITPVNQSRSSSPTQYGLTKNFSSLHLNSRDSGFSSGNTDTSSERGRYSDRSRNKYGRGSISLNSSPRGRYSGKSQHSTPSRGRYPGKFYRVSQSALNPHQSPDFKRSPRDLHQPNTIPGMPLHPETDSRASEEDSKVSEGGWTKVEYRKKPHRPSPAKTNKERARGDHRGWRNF
Chain of Tyrosine-protein kinase Yes (Homo sapiens) (P07947 2-543 limits assumed): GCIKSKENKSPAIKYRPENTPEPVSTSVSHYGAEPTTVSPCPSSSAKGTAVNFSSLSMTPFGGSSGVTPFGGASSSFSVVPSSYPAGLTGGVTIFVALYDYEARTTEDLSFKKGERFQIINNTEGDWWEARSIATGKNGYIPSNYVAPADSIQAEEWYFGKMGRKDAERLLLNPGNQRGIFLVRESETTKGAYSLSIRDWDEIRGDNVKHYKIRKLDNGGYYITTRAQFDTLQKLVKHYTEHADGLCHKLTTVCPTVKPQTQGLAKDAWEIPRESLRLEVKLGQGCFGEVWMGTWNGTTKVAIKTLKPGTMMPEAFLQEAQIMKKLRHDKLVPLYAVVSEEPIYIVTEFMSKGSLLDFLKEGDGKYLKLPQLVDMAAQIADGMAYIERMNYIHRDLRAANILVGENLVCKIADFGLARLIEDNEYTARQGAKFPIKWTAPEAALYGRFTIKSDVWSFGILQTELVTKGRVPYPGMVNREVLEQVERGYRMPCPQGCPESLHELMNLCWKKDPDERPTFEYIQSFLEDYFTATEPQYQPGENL

For the compound `CC(C)[C@H](NC(=O)c1cc(-c2cnn3cc(-c4ccc(OCCN5CCCCC5)cc4)cnc23)cs1)C(F)(F)F`, the inhibition in test [1] was determined as 11%. For the same compound, the values for the fold change (FC) in test [2] and in test [3] were 0.86 and 0, respectively.
For `O=C(N[C@@H](C1CC1)C(F)(F)F)c1cc(-c2cnn3cc(-c4ccc(F)cc4)cnc23)cs1`, the inhibition in test [4] is 0%. Also, the fold change (FC) in test [5], in test [6], in test [7] and in test [8] was 0 each time.
On to `CNC(=O)c1ccccc1Oc1nc(Nc2cc(OC)c(OC)c(OC)c2)ncc1Br`, for which, in test [9], the fold change (FC) was determined as 0.04. Also, the inhibition in test [10] came out at 10%.
